In brackets after ≈: the same amount, converted by molar mass.
Experiments:
Type in all cases: functional
[1] = system: Staphylococcus aureus; assay: Antibacterial activity against Staphylococcus aureus ATCC 25923
Summary of the method: (§1)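 Twofold serial dilution method; reference laboratory ATCC strains used as test organisms: S. aureus 25923, E. coli 25922, S. pneumoniae 49619, H. influenzae 49247.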

[2] = system: Escherichia coli; assay: Antibacterial activity against Escherichia coli ATCC 25922; summary of the method: as §1
[3] = system: Streptococcus pneumoniae; assay: Antibacterial activity against Streptococcus pneumoniae ATCC 49619; summary of the method: as §1
[4] = system: Haemophilus influenzae; assay: Antibacterial activity against Haemophilus influenzae ATCC 49247; summary of the method: as §1

SMILES	MIC [1]	MIC [2]	MIC [3]	MIC [4]
CC(=O)OC[C@H]1O[C@@H](O[C@@H]2[C@@H](O)[C@H](C)O[C@@H](Oc3ccc(O)cc3[C@@H]3CC(=O)c4c(O)cc(O)cc4O3)[C@@H]2OC(C)=O)[C@H](O)[C@@H](O)[C@@H]1OC(C)=O	128 µg/mL (≈ 177 µM)	64 µg/mL (≈ 88.6 µM)	32 µg/mL (≈ 44.3 µM)	32 µg/mL (≈ 44.3 µM)
CC(=O)OC[C@H]1O[C@@H](O[C@@H]2[C@@H](O)[C@H](C)O[C@@H](Oc3ccc(O)cc3[C@@H]3CC(=O)c4c(O)cc(O)cc4O3)[C@@H]2OC(C)=O)[C@H](O)[C@@H](OC(C)=O)[C@@H]1O	128 µg/mL (≈ 177 µM)	64 µg/mL (≈ 88.6 µM)	32 µg/mL (≈ 44.3 µM)	32 µg/mL (≈ 44.3 µM)
C[C@@H]1O[C@@H](Oc2ccc(O)cc2[C@@H]2CC(=O)c3c(O)cc(O)cc3O2)[C@H](O)[C@H](O[C@@H]2O[C@H](CO)[C@@H](O)[C@H](O)[C@H]2O)[C@H]1O	128 µg/mL (≈ 215 µM)	64 µg/mL (≈ 107 µM)	32 µg/mL (≈ 53.6 µM)	32 µg/mL (≈ 53.6 µM)
CC(=O)OC[C@H]1O[C@@H](O[C@@H]2[C@@H](O)[C@H](C)O[C@@H](Oc3ccc(O)cc3[C@@H]3CC(=O)c4c(O)cc(O)cc4O3)[C@@H]2OC(C)=O)[C@H](O)[C@@H](O)[C@@H]1O	128 µg/mL (≈ 188 µM)	64 µg/mL (≈ 94 µM)	32 µg/mL (≈ 47 µM)	32 µg/mL (≈ 47 µM)
CC[C@H]1OC(=O)[C@H](C)[C@@H](O[C@H]2C[C@@](C)(OC)[C@@H](O)[C@H](C)O2)[C@H](C)[C@@H](O[C@@H]2O[C@H](C)C[C@H](N(C)C)[C@H]2O)[C@](C)(O)C[C@@H](C)CN(C)[C@H](C)[C@@H](O)[C@]1(C)O [AZITHROMYCIN]	0.5 µg/mL (≈ 0.668 µM)	0.5 µg/mL (≈ 0.668 µM)	4 µg/mL (≈ 5.34 µM)	8 µg/mL (≈ 10.7 µM)
CC[C@H]1OC(=O)[C@H](C)[C@@H](O[C@H]2C[C@@](C)(OC)[C@@H](O)[C@H](C)O2)[C@H](C)[C@@H](O[C@@H]2O[C@H](C)C[C@H](N(C)C)[C@H]2O)[C@](C)(O)C[C@@H](C)C(=O)[C@H](C)[C@@H](O)[C@]1(C)O [ERYTHROMYCIN]	0.25 µg/mL (≈ 0.341 µM)	0.25 µg/mL (≈ 0.341 µM)	64 µg/mL (≈ 87.2 µM)	64 µg/mL (≈ 87.2 µM)

More lines, in order of falling MIC [1], values ahead:

MIC [1]	MIC [2]	MIC [3]	MIC [4]	SMILES
128 µg/mL (≈ 177 µM)	64 µg/mL (≈ 88.6 µM)	32 µg/mL (≈ 44.3 µM)	32 µg/mL (≈ 44.3 µM)	CC(=O)OC[C@H]1O[C@@H](O[C@@H]2[C@@H](O)[C@H](C)O[C@@H](Oc3ccc(O)cc3[C@@H]3CC(=O)c4c(O)cc(O)cc4O3)[C@@H]2OC(C)=O)[C@H](OC(C)=O)[C@@H](O)[C@@H]1O
128 µg/mL (≈ 200 µM)	64 µg/mL (≈ 100 µM)	32 µg/mL (≈ 50.1 µM)	32 µg/mL (≈ 50.1 µM)	CC(=O)O[C@H]1[C@H](Oc2ccc(O)cc2[C@@H]2CC(=O)c3c(O)cc(O)cc3O2)O[C@@H](C)[C@H](O)[C@H]1O[C@@H]1O[C@H](CO)[C@@H](O)[C@H](O)[C@H]1O
128 µg/mL (≈ 167 µM)	64 µg/mL (≈ 83.7 µM)	32 µg/mL (≈ 41.8 µM)	32 µg/mL (≈ 41.8 µM)	CC(=O)OC[C@H]1O[C@@H](O[C@@H]2[C@@H](O)[C@H](C)O[C@@H](Oc3ccc(O)cc3[C@@H]3CC(=O)c4c(O)cc(O)cc4O3)[C@@H]2OC(C)=O)[C@H](O)[C@@H](OC(C)=O)[C@@H]1OC(C)=O
